One may read the IC50 as the point on the concentration scale where inhibition reaches its midpoint.

Data on twelve compounds can be found in ChEMBL document CHEMBL1153903, “Tethered thiazolidinone dimers as inhibitors of the bacterial type III secretion system” (Bioorg Med Chem Lett, 2009).

The assay in a line: Inhibition of T3SS-dependent SipA secretion in Salmonella Typhimurium. The arrangement: species or system Salmonella enterica subsp. enterica serovar Typhimurium. The gist of the method:
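Salmonella typhimurium type III secretion read out as secretion of the substrate SipA into culture supernatants. Supernatant proteins TCA-precipitated, resolved by SDS-PAGE and Western blotted with anti-SipA antibody; IC50 derived from the reduction in secreted SipA.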
The compound `COc1cc(/C=C2\S/C(=N\c3ccccc3)N(CC(=O)Nc3ccccc3NC(=O)CN3C(=O)/C(=C/c4cc(OC)c(O)c(OC)c4)S/C3=N\c3ccccc3)C2=O)cc(OC)c1O` showed an IC50 of 22 µM. `COc1cc(/C=C2\S/C(=N\c3ccccc3)N(CCNC(=O)C3CCCN3C(=O)CN3C(=O)/C(=C/c4cc(OC)c(O)c(OC)c4)S/C3=N\c3ccccc3)C2=O)cc(OC)c1O` (configuration not stated) had an IC50 of 55 µM. Then `COc1cc(/C=C2\S/C(=N\c3ccccc3)N(CCCCCCNC(=O)CCCN3C(=O)/C(=C/c4cc(OC)c(O)c(OC)c4)S/C3=N\c3ccccc3)C2=O)cc(OC)c1O`, with 17 µM; and `COc1cc(/C=C2\S/C(=N\c3ccccc3)N(c3ccccc3)C2=O)cc(OC)c1O`, with 83 µM. With `COc1cc(/C=C2\S/C(=N\c3ccccc3)N(CCCCCCNC(=O)CN3C(=O)/C(=C/c4cc(OC)c(O)c(OC)c4)S/C3=N\c3ccccc3)C2=O)cc(OC)c1O`, the IC50 came to 5 µM. Then `COc1cc(/C=C2\S/C(=N\c3ccccc3)N(CCCNC(=O)CN3C(=O)/C(=C/c4cc(OC)c(O)c(OC)c4)S/C3=N\c3ccccc3)C2=O)cc(OC)c1O`, with 48 µM. Compound `COc1cc(/C=C2\S/C(=N\c3ccccc3)N(CCN3CCN(CCN4C(=O)/C(=C/c5cc(OC)c(O)c(OC)c5)S/C4=N\c4ccccc4)CC3)C2=O)cc(OC)c1O` came in with an IC50 of 44 µM. With `COc1cc(/C=C2\S/C(=N\c3ccccc3)N(CCCCCCNCCN3C(=O)/C(=C/c4cc(OC)c(O)c(OC)c4)S/C3=N\c3ccccc3)C2=O)cc(OC)c1O`, the IC50 worked out at 65 µM. The figure for `COc1cc(/C=C2\S/C(=N\c3ccccc3)N(CCCCNC(=N)NCCN3C(=O)/C(=C/c4cc(OC)c(O)c(OC)c4)S/C3=N\c3ccccc3)C2=O)cc(OC)c1O` is 47 µM. In the case of `COc1cc(/C=C2\S/C(=N\c3ccccc3)N(CCCNC(=O)[C@H](CCCNC(=N)N)NC(=O)CN3C(=O)/C(=C/c4cc(OC)c(O)c(OC)c4)S/C3=N\c3ccccc3)C2=O)cc(OC)c1O`, the IC50 stood at 48 µM. `COc1cc(/C=C2\S/C(=N\c3ccccc3)N(CC(=O)Nc3cccc(NC(=O)CN4C(=O)/C(=C/c5cc(OC)c(O)c(OC)c5)S/C4=N\c4ccccc4)c3)C2=O)cc(OC)c1O`: the IC50 worked out at 80 µM.

Regarding `COc1cc(/C=C2\S/C(=N\c3ccccc3)N(CCCNC(=O)[C@H](Cc3ccc(-c4ccccc4)cc3)NC(=O)[C@H](CCCN)N3C(=O)/C(=C/c4cc(OC)c(O)c(OC)c4)S/C3=N\c3ccccc3)C2=O)cc(OC)c1O`, inhibition was half-maximal at 49 µM (IC50).
